Activity calls are given as the source filed them. The rule behind the calls is not given here. Where only a bound is given, the exact number is not on record here.

For one series, the species on record is Homo sapiens. The series can be described thus: Selectivity index, ratio of Ki for human recombinant CB1 receptor to Ki for human recombinant CB2 receptor.
For another series, the target named is Cannabinoid receptor 1 (Homo sapiens, UniProt P21554). Kind of series: biochemical. It is filed as cell-based, HEK293.
Cannabinoid receptor 1, sequence (P21554 whole entry): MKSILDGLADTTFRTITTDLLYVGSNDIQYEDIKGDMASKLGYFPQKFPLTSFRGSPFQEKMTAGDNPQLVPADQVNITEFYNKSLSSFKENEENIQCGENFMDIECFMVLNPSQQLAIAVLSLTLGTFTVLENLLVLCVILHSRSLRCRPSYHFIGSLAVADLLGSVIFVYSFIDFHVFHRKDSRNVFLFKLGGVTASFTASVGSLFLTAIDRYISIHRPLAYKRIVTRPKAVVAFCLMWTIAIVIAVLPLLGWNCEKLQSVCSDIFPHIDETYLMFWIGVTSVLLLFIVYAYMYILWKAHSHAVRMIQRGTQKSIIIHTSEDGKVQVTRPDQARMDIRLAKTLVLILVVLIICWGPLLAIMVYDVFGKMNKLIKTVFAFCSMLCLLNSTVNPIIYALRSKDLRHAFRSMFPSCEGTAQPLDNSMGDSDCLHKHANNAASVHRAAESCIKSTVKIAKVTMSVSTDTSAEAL
Another series deals with Cannabinoid receptor 2 (Homo sapiens, UniProt P34972). The series can be described thus: Displacement of [3H]CP-55940 from human recombinant CB2 receptor expressed in HEK cells. Type of series: cell-based, HEK293. (In general: Loss of bound radioactivity is the signal in a displacement assay; it reports binding, not function.)
Cannabinoid receptor 2, sequence (P34972 whole entry): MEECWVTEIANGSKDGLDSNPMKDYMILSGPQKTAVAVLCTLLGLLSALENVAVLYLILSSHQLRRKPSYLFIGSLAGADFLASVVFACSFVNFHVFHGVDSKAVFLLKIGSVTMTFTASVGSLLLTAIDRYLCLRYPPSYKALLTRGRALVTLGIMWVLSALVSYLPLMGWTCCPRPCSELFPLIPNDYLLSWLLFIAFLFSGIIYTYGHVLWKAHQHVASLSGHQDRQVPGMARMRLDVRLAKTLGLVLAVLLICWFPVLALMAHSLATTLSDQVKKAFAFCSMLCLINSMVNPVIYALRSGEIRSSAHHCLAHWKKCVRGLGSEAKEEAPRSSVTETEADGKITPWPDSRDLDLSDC
A short description of series [1]: Cytotoxicity against human HepG2 cells assessed as cell viability at 1 uM after 72 hrs by MTT assay. It is filed as cell-based. To be noted: read-out: Activity. The essentials: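 HepG2 cells in DMEM with 10% FBS at 37 °C and 5% CO2 were seeded at 1 × 10⁵ per well and left to attach for 24 h. Compound was added at 1 μM final, diluted from a 1 mM DMSO stock, for 72 h. MTT was then added for 4 h at 37 °C, formazan was dissolved in DMSO and read at 540 nm. Viability = A(test)/A(medium-only control) × 100.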
(In general: Tetrazolium assays rely on reduction of a dye to a coloured formazan, in cell work by metabolically active cells.)

Series [2] has as its system Mus musculus. Kind of series: Antinociceptive activity in mouse assessed as reduction of formalin-induced nocifensive response at 6 mg/kg, ip administered 15 mins before formalin challenge measured second phase of 20 to 60 mins in presence of CB2 receptor antagonist 1 mg/kg, ip of AM630. It is filed as functional, organism-based. The essentials:
(§1)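 Formalin paw test in mice. AM630 (1 mg/kg, ip) was given 5 min before the compound, and the compound was given ip 15 min before intraplantar-dorsal formalin (1.25% in saline, 30 μL). A blinded observer timed paw lifting, favoring, licking, shaking and flinching at 0–10 and 20–60 min. n = 8–10 per group. Means ± SEM, ANOVA with Dunnett's test.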

The target of series [3] is T1, Fatty-acid amide hydrolase 1 (Rattus norvegicus) (UniProt P97612).
T1 sequence (whole entry): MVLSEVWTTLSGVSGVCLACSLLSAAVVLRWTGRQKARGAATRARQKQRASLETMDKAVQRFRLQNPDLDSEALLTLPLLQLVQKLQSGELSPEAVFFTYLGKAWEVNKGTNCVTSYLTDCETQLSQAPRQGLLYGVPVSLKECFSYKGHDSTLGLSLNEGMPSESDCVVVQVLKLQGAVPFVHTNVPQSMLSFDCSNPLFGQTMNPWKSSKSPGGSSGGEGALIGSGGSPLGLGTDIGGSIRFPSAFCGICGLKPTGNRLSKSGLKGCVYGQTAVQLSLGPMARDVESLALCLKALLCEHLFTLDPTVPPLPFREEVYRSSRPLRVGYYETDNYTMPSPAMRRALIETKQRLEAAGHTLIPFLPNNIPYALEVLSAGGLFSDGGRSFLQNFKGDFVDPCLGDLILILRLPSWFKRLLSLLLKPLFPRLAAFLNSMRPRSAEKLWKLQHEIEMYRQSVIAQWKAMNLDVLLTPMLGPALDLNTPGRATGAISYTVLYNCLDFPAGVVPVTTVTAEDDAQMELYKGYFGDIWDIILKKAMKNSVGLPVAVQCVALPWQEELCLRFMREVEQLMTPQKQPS
Kind of series: Inhibition of rat brain FAAH assessed as [14C]-anandamide hydrolysis up to 10 uM. The essentials: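 Hydrolysis of [¹⁴C]-anandamide by rat brain FAAH-like activity, with compound at 0.1, 1, 5 and 10 μM.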

The test system of series [4] is Mus musculus. The series can be described thus: Antinociceptive activity in mouse assessed as reduction of formalin-induced nocifensive response at 6 mg/kg, ip administered 15 mins before formalin challenge measured second phase of 20 to 60 mins. Type of series: functional, organism-based. Further details: dose 6 mg/kg. The essentials: (§2)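 Mice received compound ip at 1, 3 or 6 mg/kg (or vehicle) 15 min before formalin (1.25% in saline, 30 μL) was injected into the dorsal hindpaw. An observer blind to treatment timed lifting, favoring, licking, shaking and flinching of the injected paw over 0–10 min (early phase) and 20–60 min (late phase). n = 8–10 per group, one treatment per animal. Means ± SEM, ANOVA with Dunnett's test.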

The next series relates to COS-7. The series can be described thus: Inhibition of MAGL in african green monkey COS7 cells assessed as [14C]-2-arachidonoyl-glycerol hydrolysis up to 10 uM. As to conditions: Chlorocebus aethiops. Type of series: cell-based. The essentials: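 COS-7 cell MAGL-like activity measured as hydrolysis of [¹⁴C]-2-arachidonoyl-glycerol, with compound tested at 0.1, 1, 5 and 10 μM.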

In series [5] the test system is Mus musculus. Kind of series: Antinociceptive activity in mouse assessed as reduction of formalin-induced nocifensive response at 3 mg/kg, ip administered 15 mins before formalin challenge measured second phase of 20 to 60 mins. Type of series: functional, organism-based. Further details: dose 3 mg/kg. The essentials: as §2
For series [6], the system named is Mus musculus. The series can be described thus: Antinociceptive activity in ip dosed mouse assessed as reduction of formalin-induced nocifensive response administered 15 mins before formalin challenge measured first phase of 0 to 10 mins. Type of series: functional. To be noted: read-out: MED. The essentials: as §2
The test system of series [7] is Mus musculus. The series can be described thus: Antinociceptive activity in mouse assessed as reduction of formalin-induced nocifensive response at 3 mg/kg, ip administered 15 mins before formalin challenge measured first phase of 0 to 10 mins in presence of CB2 receptor antagonist 1 mg/kg, ip of AM630. It is filed as functional, organism-based. The essentials: as §1

Series [8] deals with Mus musculus. The series can be described thus: Antinociceptive activity in mouse assessed as reduction of formalin-induced nocifensive response at 3 mg/kg, ip administered 15 mins before formalin challenge measured first phase of 0 to 10 mins. Type of series: functional, organism-based. Also on record: dose 3 mg/kg. The essentials: as §2

As for `CCCCCn1c(=O)c(C(=O)NC23CC4CC(CC(C4)C2)C3)cc2ccccc21`, the Ratio Ki in the series listed under Homo sapiens was found to be 157. The Ki (usually a dissociation constant, usually derived from enzyme kinetics or from competition with a known ligand) is 31.3 nM at Cannabinoid receptor 1 and 0.2 nM on Cannabinoid receptor 2.

As to `O=C(NC12CC3CC(CC(C3)C1)C2)c1cnc2c(-c3ccccc3)cccc2c1O`, the Ki on Cannabinoid receptor 1 was over 10000 nM; at Cannabinoid receptor 2, 220 nM. Besides, the viability at 72 h, 1 µM in [1] is over 95%.

In the case of `CCCCCn1cc(C(=O)NC23CC4CC(CC(C4)C2)C3)c(=O)c2cccc(OC)c21`, the Ratio Ki in the series listed under Homo sapiens was over 16700. Further, the outcome in the series on Mus musculus [2] and in the series with Mus musculus [4] was Active. Besides, the inhibition result (in series [3]; in the series with COS-7) was “inactive” in each case. Besides, the Ki on Cannabinoid receptor 1 was over 10000 nM; at Cannabinoid receptor 2, 0.6 nM. Further, the viability at 72 h, 1 µM in [1] is over 95%.

As to `CCC1COc2cccc3c(=O)c(C(=O)NC45CC6CC(CC(C6)C4)C5)cn1c23` (stereo not given), the outcome with Mus musculus [5] and in the series with Mus musculus [7] was Active. Also, in the series with Mus musculus [6], the minimal effective dose turned out to be 1 mg/kg. Further, the Ratio Ki in the series filed under Homo sapiens was 145. Besides, the inhibition result (in series [3]; with COS-7) was “inactive” each time. For the same compound, the Ki at Cannabinoid receptor 1 amounted to 1000 nM; on Cannabinoid receptor 2 it was 6.9 nM. In addition, the viability at 72 h, 1 µM in [1] is over 95%.

As to `CCCCCn1c(=O)c(C(=O)NC23CC4CC(CC(C4)C2)C3)c(O)c2cc(-c3ccco3)ccc21`, the Ratio Ki in the series listed under Homo sapiens was found to be 18. The results for the Ki at Cannabinoid receptor 1 and at Cannabinoid receptor 2 were 270 nM and 15 nM, respectively. In series [1], the viability at 72 h, 1 µM was over 95%.

For `CCCCCn1cc(C(=O)NC23CC4CC(CC(C4)C2)C3)c(=O)c2cccc([N+](=O)[O-])c21`, the Ratio Ki in the series listed under Homo sapiens turned out to be 200. Also, the Ki at Cannabinoid receptor 1 turned out to be 200 nM; on Cannabinoid receptor 2 it was 1 nM.

For the compound `CCCCCn1cc(C(=O)NC23CC4CC(CC(C4)C2)C3)c(=O)c2cc(-c3ccccc3)cc(OC)c21`, in the series filed under Homo sapiens, the Ratio Ki is over 23. Further, the Ki is over 10000 nM on Cannabinoid receptor 1 and 430 nM on Cannabinoid receptor 2. Moreover, the viability at 72 h, 1 µM in [1] is over 95%.

As for `CCCCCn1cc(C(=O)NC23CC4CC(CC(C4)C2)C3)c(=O)c2cc(Br)cc(OC)c21`, the Ratio Ki in the series filed under Homo sapiens is over 437. The Ki was over 10000 nM at Cannabinoid receptor 1 and 22.9 nM on Cannabinoid receptor 2. In addition, the viability at 72 h, 1 µM in [1] is over 95%.

Regarding `CCCCCn1cc(C(=O)NC23CC4CC(CC(C4)C2)C3)c(=O)c2cccc(C)c21`, the Ratio Ki in the series listed under Homo sapiens was over 2040. Further, the Ki on Cannabinoid receptor 1 was over 10000 nM; at Cannabinoid receptor 2 it was 0.7 nM. Further, the viability at 72 h, 1 µM in series [1] was over 95%.

Turning to `CCCCCOc1cccc2c(O)c(C(=O)NC34CC5CC(CC(C5)C3)C4)cnc12`, the Ki at Cannabinoid receptor 1 turned out to be 260 nM; on Cannabinoid receptor 2, 60 nM. Moreover, the viability at 72 h, 1 µM in [1] is over 95%.

Take `CCCCCOc1cccc2c(=O)c(C(=O)NC34CC5CC(CC(C5)C3)C4)c[nH]c12`: the Ratio Ki in the series filed under Homo sapiens worked out at 4.3.

Take `CCCCCn1c(=O)c(C(=O)NC23CC4CC(CC(C4)C2)C3)c(O)c2cc(Br)ccc21`: the result in the series on Mus musculus [5] and in the series on Mus musculus [8] was Active. The Ratio Ki in the series listed under Homo sapiens is over 340. Further, the inhibition result (in series [3]; in the series on COS-7) was “inactive” each time. In addition, the Ki is over 10000 nM on Cannabinoid receptor 1 and 29.4 nM on Cannabinoid receptor 2. In series [1], the viability at 72 h, 1 µM is over 95%. For the same compound, the result with Mus musculus [7] was inactive.

`COc1cccc2c(O)c(C(=O)NC34CC5CC(CC(C5)C3)C4)cnc12`: the Ki was over 10000 nM on Cannabinoid receptor 1 and 3440 nM at Cannabinoid receptor 2.

As to `CCCCc1[nH]c2ccc(Br)cc2c(=O)c1C(=O)NC12CC3CC(CC(C3)C1)C2`, the Ratio Ki in the series listed under Homo sapiens was over 8. Moreover, the figures for the inhibition constant Ki at Cannabinoid receptor 1 and on Cannabinoid receptor 2 were over 10000 nM and 1180 nM, respectively.

`COc1cccc2c(=O)c(C(=O)NC34CC5CC(CC(C5)C3)C4)c[nH]c12`: the Ratio Ki in the series listed under Homo sapiens was over 2.9.

As to `CCCCCn1cc(C(=O)NC23CC4CC(CC(C4)C2)C3)c(=O)c2cc(-c3ccco3)cc(OC)c21`, the result with Mus musculus [5] was Active. Further, in the series on Mus musculus [6], the minimal effective dose stood at 1 mg/kg. Moreover, in the series filed under Homo sapiens, the Ratio Ki was over 1180. Besides, the inhibition result (in [3]; with COS-7) was “inactive” in each case. Moreover, the Ki on Cannabinoid receptor 1 was over 10000 nM; on Cannabinoid receptor 2 it was 8.5 nM. Also, the viability at 72 h, 1 µM in series [1] is over 95%. Moreover, in the series with Mus musculus [7], the result was inactive.

Consider `O=C(NC12CC3CC(CC(C3)C1)C2)c1c[nH]c2c(-c3ccccc3)cccc2c1=O`, for which, in the series listed under Homo sapiens, the Ratio Ki was 45.

As to `CCCCc1[nH]c2ccc(-c3ccco3)cc2c(=O)c1C(=O)NC12CC3CC(CC(C3)C1)C2`, in the series filed under Homo sapiens, the Ratio Ki was over 75. Moreover, the Ki on Cannabinoid receptor 1 was over 10000 nM; on Cannabinoid receptor 2, 133 nM. Also, the viability at 72 h, 1 µM in series [1] was over 95%.

The values above are taken from ChEMBL document CHEMBL1811785, “Investigations on the 4-quinolone-3-carboxylic acid motif. 4. Identification of new potent and selective ligands for the cannabinoid type 2 receptor with diverse substitution patterns and antihyperalgesic effects in mice” (J Med Chem, 2011).
